Data: ChEMBL document CHEMBL1155370, “Discovery and initial SAR of pyrimidin-4-yl-1H-imidazole derivatives with antiproliferative activity against melanoma cell lines” (Bioorg Med Chem Lett, 2010)
Activity calls are given as the source filed them. No cut-off for these calls is given here.

Tests used:
[1] = (§1) Growth inhibition of human A375P cells by MTT assay; format: functional
Summary of the method: (§2)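 A375P cells grown in DMEM with 10% FBS and 1% penicillin/streptomycin at 37 °C in 5% CO2. Cells were detached with trypsin-EDTA, seeded at 5×10^3 cells/well and left 24 h. They were then treated with a 12-point three-fold serial dilution. Viability was read by MTT reduction assay as absorbance at 590 nm.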

[2] = (§3) Growth inhibition of human WM3629 cells by MTT assay; format: functional
Summary of the method: (§4)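 WM3629 cells kept in Tu2% medium. They were seeded at 5×10^3 cells/well, rested 24 h, then exposed to a 12-point three-fold serial dilution. GI50 was taken from an MTT reduction assay read at 590 nm.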

[3] = Selectivity ratio of GI50 for human WM3629 cells to GI50 for human A375P cells; format: functional
[4] = Growth inhibition of human A375P cells at 164 uM by MTT assay relative to total growth; format: functional; conditions: read-out: GI
A375P = assay: as §1; format: functional; summary of the method: as §2
[5] = target: Serine/threonine-protein kinase PAK 4 (Homo sapiens) (UniProt O96013); assay: Inhibition of PAK4 at 10 uM
Summary of the method: (§5)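 Single-dose panel screen across 30 kinases at 10 µM, run in duplicate; % inhibition reported.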

[6] = target: Dual specificity mitogen-activated protein kinase kinase 1 (Homo sapiens) (UniProt Q02750); assay: Inhibition of MEK1 at 10 uM; summary of the method: as §5
[7] = target: Tyrosine-protein kinase Lyn (Homo sapiens) (UniProt P07948); assay: Inhibition of LYN at 10 uM; summary of the method: as §5
[8] = target: Serine/threonine-protein kinase Chk1 (Homo sapiens) (UniProt O14757); assay: Inhibition of CHK1 at 10 uM; summary of the method: as §5
[9] = target: DNA-dependent protein kinase catalytic subunit (Homo sapiens) (UniProt P78527); assay: Inhibition of DNA-PK at 10 uM; summary of the method: as §5
[10] = target: Glycogen synthase kinase-3 beta (Homo sapiens) (UniProt P49841); assay: Inhibition of GSK3-beta at 10 uM; summary of the method: as §5
[11] = target: RAC-alpha serine/threonine-protein kinase (Homo sapiens) (UniProt P31749); assay: Inhibition of AKT1 at 10 uM; summary of the method: as §5
RAC-alpha serine/threonine-protein kinase (Homo sapiens), sequence (P31749 whole entry): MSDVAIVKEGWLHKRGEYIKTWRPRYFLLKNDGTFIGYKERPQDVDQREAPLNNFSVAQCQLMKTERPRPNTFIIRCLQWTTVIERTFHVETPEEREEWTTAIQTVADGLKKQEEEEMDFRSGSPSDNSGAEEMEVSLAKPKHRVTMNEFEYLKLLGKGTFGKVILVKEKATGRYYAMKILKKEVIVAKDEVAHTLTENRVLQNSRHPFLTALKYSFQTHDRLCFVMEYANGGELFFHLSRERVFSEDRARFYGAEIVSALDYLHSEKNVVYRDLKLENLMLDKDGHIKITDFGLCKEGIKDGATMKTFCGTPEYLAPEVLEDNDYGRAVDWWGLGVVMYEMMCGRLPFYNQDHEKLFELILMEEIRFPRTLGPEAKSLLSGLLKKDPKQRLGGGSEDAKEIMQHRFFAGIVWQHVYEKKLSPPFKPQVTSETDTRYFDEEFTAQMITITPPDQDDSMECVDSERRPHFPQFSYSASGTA

[12] = target: Mitogen-activated protein kinase 14 (Homo sapiens) (UniProt Q16539); assay: Inhibition of p38alpha at 10 uM; summary of the method: as §5
[13] = target: Focal adhesion kinase 1 (Homo sapiens) (UniProt Q05397); assay: Inhibition of human FAK at 10 uM; summary of the method: as §5
[14] = target: BDNF/NT-3 growth factors receptor (Homo sapiens) (UniProt Q16620); assay: Inhibition of TrkB at 10 uM; summary of the method: as §5
[15] = target: Mitogen-activated protein kinase 8 (Homo sapiens) (UniProt P45983); assay: Inhibition of JNK1 at 10 uM; summary of the method: as §5
[16] = target: Macrophage-stimulating protein receptor (Homo sapiens) (UniProt Q04912); assay: Inhibition of RON at 10 uM; summary of the method: as §5
[17] = target: Tyrosine-protein kinase JAK3 (Homo sapiens) (UniProt P52333); assay: Inhibition of JAK3 at 10 uM; summary of the method: as §5
[18] = target: ALK tyrosine kinase receptor (Homo sapiens) (UniProt Q9UM73); assay: Inhibition of ALK at 10 uM; summary of the method: as §5
[19] = target: Protein kinase C alpha type (Homo sapiens) (UniProt P17252); assay: Inhibition of PKCalpha at 10 uM; summary of the method: as §5
[20] = target: Myotonin-protein kinase (Homo sapiens) (UniProt Q09013); assay: Inhibition of DMPK at 10 uM; summary of the method: as §5
[21] = target: Cyclin-dependent kinase 1/cyclin B1 (Homo sapiens) (UniProt P06493+P14635); assay: Inhibition of CDK1/cyclin B at 10 uM; format: protein-complex assay; summary of the method: as §5
[22] = target: Cyclin-dependent kinase 2/cyclin E1 (Homo sapiens) (UniProt P24864+P24941); assay: Inhibition of CDK2/cyclin E at 10 uM; format: protein-complex assay; summary of the method: as §5
[23] = target: RAF proto-oncogene serine/threonine-protein kinase (Homo sapiens) (UniProt P04049); assay: Inhibition of cRAF at 10 uM; summary of the method: as §5
[24] = target: Cyclin-dependent kinase 5/CDK5 activator 1 (Homo sapiens) (UniProt Q00535+Q15078); assay: Inhibition of CDK5/p25 at 10 uM; format: protein-complex assay; summary of the method: as §5
[25] = target: Serine/threonine-protein kinase mTOR (Homo sapiens) (UniProt P42345); assay: Inhibition of mTOR at 10 uM; summary of the method: as §5
[26] = target: Receptor-type tyrosine-protein kinase FLT3 (Homo sapiens) (UniProt P36888); assay: Inhibition of human FLT3 at 10 uM; summary of the method: as §5
[27] = target: Proto-oncogene tyrosine-protein kinase ROS (Homo sapiens) (UniProt P08922); assay: Inhibition of ROS at 10 uM; summary of the method: as §5
Proto-oncogene tyrosine-protein kinase ROS (Homo sapiens), sequence (P08922 whole entry): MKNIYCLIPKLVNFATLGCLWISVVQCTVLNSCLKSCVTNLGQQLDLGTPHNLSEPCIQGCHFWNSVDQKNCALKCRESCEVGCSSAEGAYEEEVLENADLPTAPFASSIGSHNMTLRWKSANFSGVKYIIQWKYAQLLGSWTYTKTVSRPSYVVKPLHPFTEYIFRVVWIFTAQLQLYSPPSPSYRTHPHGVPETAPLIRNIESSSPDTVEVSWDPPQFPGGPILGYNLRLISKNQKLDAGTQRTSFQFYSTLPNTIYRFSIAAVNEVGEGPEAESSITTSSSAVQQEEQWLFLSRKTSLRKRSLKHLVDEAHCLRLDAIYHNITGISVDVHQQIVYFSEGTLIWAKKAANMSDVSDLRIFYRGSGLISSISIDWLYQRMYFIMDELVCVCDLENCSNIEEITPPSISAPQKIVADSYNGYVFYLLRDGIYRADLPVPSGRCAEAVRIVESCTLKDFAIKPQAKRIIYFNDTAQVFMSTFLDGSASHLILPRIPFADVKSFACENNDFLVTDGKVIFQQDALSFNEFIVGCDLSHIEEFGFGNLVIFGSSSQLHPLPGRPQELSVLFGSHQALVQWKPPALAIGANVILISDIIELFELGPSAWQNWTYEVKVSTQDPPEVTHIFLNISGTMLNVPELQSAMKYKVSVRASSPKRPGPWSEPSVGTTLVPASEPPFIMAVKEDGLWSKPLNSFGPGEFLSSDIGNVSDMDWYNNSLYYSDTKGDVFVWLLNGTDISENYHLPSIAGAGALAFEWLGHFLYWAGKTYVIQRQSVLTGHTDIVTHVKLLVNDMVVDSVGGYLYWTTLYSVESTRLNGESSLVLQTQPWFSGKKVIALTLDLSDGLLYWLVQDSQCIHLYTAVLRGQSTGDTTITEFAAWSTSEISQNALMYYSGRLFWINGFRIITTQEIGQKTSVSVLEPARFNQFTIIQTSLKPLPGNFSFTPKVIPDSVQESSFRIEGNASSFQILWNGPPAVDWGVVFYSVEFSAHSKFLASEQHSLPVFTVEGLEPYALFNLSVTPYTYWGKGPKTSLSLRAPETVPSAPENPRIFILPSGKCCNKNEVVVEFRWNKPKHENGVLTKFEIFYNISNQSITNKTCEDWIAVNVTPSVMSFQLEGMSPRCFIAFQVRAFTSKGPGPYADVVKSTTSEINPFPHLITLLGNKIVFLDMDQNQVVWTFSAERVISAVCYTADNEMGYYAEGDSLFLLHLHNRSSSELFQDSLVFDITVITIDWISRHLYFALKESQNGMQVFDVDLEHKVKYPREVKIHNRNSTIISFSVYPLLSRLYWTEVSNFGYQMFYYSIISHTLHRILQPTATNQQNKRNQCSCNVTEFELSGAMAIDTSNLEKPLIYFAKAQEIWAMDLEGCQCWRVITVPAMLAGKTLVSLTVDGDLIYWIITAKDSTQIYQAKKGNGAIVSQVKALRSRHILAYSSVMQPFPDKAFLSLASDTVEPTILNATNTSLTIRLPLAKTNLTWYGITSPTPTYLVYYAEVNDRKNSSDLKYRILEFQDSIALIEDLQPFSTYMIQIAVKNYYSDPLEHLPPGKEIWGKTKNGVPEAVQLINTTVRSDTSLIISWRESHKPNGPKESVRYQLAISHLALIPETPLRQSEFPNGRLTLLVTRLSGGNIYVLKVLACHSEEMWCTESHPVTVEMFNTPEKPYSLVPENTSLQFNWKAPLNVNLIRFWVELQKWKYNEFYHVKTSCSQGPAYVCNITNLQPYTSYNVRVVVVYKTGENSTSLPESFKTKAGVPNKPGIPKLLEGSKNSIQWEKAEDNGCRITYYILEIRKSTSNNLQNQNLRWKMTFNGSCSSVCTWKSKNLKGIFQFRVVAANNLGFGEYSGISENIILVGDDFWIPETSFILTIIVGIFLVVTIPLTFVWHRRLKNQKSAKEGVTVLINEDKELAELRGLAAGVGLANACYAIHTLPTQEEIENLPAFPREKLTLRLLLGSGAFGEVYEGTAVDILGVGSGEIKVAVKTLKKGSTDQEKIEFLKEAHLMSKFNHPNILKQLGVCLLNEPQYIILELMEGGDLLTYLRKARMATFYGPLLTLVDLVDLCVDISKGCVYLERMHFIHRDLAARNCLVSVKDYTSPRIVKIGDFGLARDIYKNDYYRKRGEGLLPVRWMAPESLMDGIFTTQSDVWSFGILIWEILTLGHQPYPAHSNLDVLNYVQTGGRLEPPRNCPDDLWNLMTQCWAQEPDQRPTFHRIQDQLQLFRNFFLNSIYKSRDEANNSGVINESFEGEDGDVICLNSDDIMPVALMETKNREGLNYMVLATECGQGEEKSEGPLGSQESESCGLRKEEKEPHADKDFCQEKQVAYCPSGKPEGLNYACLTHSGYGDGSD

[28] = target: Proto-oncogene tyrosine-protein kinase Src (Homo sapiens) (UniProt P12931); assay: Inhibition of c-Src at 10 uM; summary of the method: as §5
Proto-oncogene tyrosine-protein kinase Src (Homo sapiens), sequence (P12931 2-536 limits assumed): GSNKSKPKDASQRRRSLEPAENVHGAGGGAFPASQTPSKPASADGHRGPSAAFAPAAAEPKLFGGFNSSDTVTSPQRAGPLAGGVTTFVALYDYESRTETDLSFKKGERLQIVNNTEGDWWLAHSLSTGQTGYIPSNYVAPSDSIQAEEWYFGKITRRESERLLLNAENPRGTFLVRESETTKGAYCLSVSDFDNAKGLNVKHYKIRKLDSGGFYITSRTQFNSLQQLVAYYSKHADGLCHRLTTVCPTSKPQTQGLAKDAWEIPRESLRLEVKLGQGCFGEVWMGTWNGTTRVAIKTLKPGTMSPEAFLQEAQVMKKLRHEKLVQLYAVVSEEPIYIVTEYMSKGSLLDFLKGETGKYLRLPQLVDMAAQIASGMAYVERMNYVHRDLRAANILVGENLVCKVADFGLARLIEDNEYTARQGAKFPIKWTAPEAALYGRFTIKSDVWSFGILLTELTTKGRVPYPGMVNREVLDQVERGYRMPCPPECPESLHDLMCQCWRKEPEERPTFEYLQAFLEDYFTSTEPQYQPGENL

[29] = target: Ribosomal protein S6 kinase beta-1 (Homo sapiens) (UniProt P23443); assay: Inhibition of p70S6K at 10 uM; summary of the method: as §5
[30] = Inhibition of PKA at 10 uM
Summary of the method: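 Single-concentration screen at 10 µM within a 30-kinase panel, run in duplicate; read-out is percent inhibition of kinase activity.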

[31] = target: Mitogen-activated protein kinase 1 (Homo sapiens) (UniProt P28482); assay: Inhibition of ERK2 at 10 uM; summary of the method: as §5
Mitogen-activated protein kinase 1 (Homo sapiens), sequence (P28482 whole entry): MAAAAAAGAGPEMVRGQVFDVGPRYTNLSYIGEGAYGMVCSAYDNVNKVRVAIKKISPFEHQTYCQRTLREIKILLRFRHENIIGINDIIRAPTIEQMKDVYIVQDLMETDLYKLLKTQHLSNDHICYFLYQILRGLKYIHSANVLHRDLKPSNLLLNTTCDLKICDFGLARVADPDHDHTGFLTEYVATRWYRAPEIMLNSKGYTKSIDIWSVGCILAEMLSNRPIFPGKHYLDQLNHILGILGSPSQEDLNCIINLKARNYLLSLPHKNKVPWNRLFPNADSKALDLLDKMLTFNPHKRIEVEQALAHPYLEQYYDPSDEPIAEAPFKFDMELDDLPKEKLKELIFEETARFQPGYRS

[32] = target: Tyrosine-protein kinase SYK (Homo sapiens) (UniProt P43405); assay: Inhibition of SYK at 10 uM; summary of the method: as §5
[33] = target: Epidermal growth factor receptor (Homo sapiens) (UniProt P00533); assay: Inhibition of EGFR at 10 uM; summary of the method: as §5
Epidermal growth factor receptor (Homo sapiens), sequence (P00533 whole entry): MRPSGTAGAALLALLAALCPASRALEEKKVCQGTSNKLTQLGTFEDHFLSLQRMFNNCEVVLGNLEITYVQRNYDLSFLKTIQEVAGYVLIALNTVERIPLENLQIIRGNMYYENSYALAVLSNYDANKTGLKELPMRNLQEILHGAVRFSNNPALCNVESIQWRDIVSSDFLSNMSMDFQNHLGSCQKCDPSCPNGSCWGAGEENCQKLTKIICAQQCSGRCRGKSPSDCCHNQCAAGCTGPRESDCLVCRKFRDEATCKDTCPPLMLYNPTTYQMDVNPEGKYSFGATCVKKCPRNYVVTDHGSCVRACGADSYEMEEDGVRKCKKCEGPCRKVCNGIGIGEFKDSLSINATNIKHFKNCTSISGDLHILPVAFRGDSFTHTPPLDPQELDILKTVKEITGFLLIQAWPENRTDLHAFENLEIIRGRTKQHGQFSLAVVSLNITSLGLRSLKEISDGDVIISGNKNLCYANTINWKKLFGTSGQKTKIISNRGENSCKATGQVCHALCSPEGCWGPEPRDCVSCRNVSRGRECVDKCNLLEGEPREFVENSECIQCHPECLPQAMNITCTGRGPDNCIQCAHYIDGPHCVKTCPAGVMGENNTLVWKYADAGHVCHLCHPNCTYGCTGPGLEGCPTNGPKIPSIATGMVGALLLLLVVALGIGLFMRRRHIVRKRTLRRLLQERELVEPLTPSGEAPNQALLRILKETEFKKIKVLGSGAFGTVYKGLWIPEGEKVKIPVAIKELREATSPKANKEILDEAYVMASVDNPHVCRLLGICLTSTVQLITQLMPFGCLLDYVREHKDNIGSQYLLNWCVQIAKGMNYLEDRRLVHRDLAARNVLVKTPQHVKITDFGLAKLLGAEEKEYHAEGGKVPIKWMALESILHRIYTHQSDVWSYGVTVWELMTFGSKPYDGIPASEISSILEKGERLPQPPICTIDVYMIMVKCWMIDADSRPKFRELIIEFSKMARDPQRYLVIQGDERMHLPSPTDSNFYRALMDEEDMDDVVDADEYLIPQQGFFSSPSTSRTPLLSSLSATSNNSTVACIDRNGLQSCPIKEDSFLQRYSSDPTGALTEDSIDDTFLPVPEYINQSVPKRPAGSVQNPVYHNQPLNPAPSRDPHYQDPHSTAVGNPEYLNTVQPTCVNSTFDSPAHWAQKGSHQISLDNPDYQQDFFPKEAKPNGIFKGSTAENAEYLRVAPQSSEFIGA

[34] = target: Insulin-like growth factor 1 receptor (Homo sapiens) (UniProt P08069); assay: Inhibition of IGF1R at 10 uM; summary of the method: as §5
[35] = Growth inhibition of human A375P cells at 8.05 uM by MTT assay relative to total growth; format: functional; conditions: read-out: GI
WM3629 = assay: as §3; format: functional; summary of the method: as §4

C[C@H](O)CNc1nccc(-n2ccnc2C(=O)c2ccc(NC(=O)c3ccc(Cl)c(C(F)(F)F)c3)cc2)n1
GI50 [1]: 2.51 µM | GI50 [2]: 1.37 µM

C[C@H](O)CNc1nccc(-n2ccnc2-c2ccc(NC(=O)Nc3cccc(C(F)(F)F)c3)cc2)n1
GI50 [1]: 7.19 µM | GI50 [2]: 12.9 µM

C[C@H](O)CNc1nccc(-n2ccnc2-c2cccc(NC(=O)Nc3cccc(Cl)c3)c2)n1
RatioGI50 [3]: 5 | GI50 [1]: 85.8 µM | GI50 [2]: > 100 µM

C[C@H](O)CNc1nccc(-n2ccnc2-c2cccc(NC(=O)Nc3ccc(N4CCOCC4)c(C(F)(F)F)c3)c2)n1
RatioGI50 [3]: 5 | GI50 [1]: 34.6 µM | GI50 [2]: 3.28 µM

C[C@H](O)CNc1nccc(-n2ccnc2-c2cccc(NC(=O)c3ccc(N4CCOCC4)c(C(F)(F)F)c3)c2)n1
RatioGI50 [3]: 5 | GI50 [1]: 28.3 µM | GI50 [2]: 7.37 µM

C[C@H](O)CNc1nccc(-n2ccnc2-c2ccc(NC(=O)c3coc(-c4cc(C(F)(F)F)ccc4Cl)c3)cc2)n1
GI50 [1]: 2.23 µM | GI50 [2]: > 100 µM

Cc1cn(-c2cc(C(=O)Nc3cccc(-c4nccn4-c4ccnc(NC[C@H](C)O)n4)c3)cc(C(F)(F)F)c2)cn1
RatioGI50 [3]: 5 | GI50 [1]: 6.72 µM | GI50 [2]: 3.49 µM

C[C@H](O)CNc1nccc(-n2ccnc2-c2cccc(NC(=O)c3cc(-c4ccc(Cl)cc4)on3)c2)n1
RatioGI50 [3]: 5 | GI50 [1]: 164 µM | inhibition of growth at 164 µM [4]: < 66% | GI50 [2]: > 100 µM

COc1ccc(-c2cc(C(=O)Nc3cccc(-c4nccn4-c4ccnc(NC[C@H](C)O)n4)c3)co2)cc1
RatioGI50 [3]: 5 | GI50 (A375P): inactive | GI50 [2]: 22.3 µM

C[C@H](O)CNc1nccc(-n2ccnc2-c2cccc(NC(=O)c3ccc(Cl)c(C(F)(F)F)c3)c2)n1
inhibition [5]: < 0% | inhibition [6]: < 0% | inhibition [7]: 21% | inhibition [8]: 5.9% | inhibition [9]: 9.4% | RatioGI50 [3]: 5 | inhibition [10]: 14% | inhibition [11]: 5.1% | inhibition [12]: 89% | inhibition [13]: 0% | inhibition [14]: < 0% | inhibition [15]: < 0% | inhibition [16]: 5% | inhibition [17]: 0.21% | inhibition [18]: 0.8% | GI50 [1]: 4.49 µM | inhibition [19]: 1.1% | inhibition [20]: 7.6% | inhibition [21]: 21% | inhibition [22]: < 0% | inhibition [23]: 99% | inhibition [24]: 2.4% | inhibition [25]: 1.5% | inhibition [26]: 82% | inhibition [27]: 0.19% | inhibition [28]: < 0% | inhibition [29]: 17% | GI50 [2]: 0.62 µM | inhibition [30]: 6.8% | inhibition [31]: 10% | inhibition [32]: 13% | inhibition [33]: 1.7% | inhibition [34]: 3.6%

C[C@H](O)CNc1nccc(-n2ccnc2-c2cccc(NC(=O)Nc3cccc(C(F)(F)F)c3)c2)n1
RatioGI50 [3]: 5 | GI50 [1]: 19.2 µM | GI50 [2]: 7.86 µM

C[C@H](O)CNc1nccc(-n2ccnc2-c2cccc(NC(=O)c3ncc(-c4ccncc4)s3)c2)n1
RatioGI50 [3]: 5 | GI50 [1]: > 100 µM | GI50 [2]: 13.8 µM

COc1ccc(-c2cc(C(=O)Nc3ccc(-c4nccn4-c4ccnc(NC[C@H](C)O)n4)cc3)co2)cc1
inhibition of growth at 8.05 µM [35]: < 66% | GI50 [1]: 8.05 µM | GI50 [2]: > 100 µM

C[C@H](O)CNc1nccc(-n2ccnc2-c2ccc(NC(=O)Nc3ccc(Cl)c(Cl)c3)cc2)n1
GI50 [1]: 17.8 µM | GI50 [2]: 2.45 µM

C[C@H](O)CNc1nccc(-n2ccnc2-c2cccc(NC(=O)Nc3ccc(Cl)c(Cl)c3)c2)n1
RatioGI50 [3]: 5 | GI50 [1]: 5.93 µM | GI50 [2]: 0.65 µM

C[C@H](O)CNc1nccc(-n2ccnc2-c2ccc(NC(=O)c3cc(-c4ccc(Cl)cc4)on3)cc2)n1
GI50 [1]: > 100 µM | GI50 [2]: > 100 µM

C[C@H](O)CNc1nccc(-n2ccnc2-c2cccc(NC(=O)c3cc(N4CCN(C)CC4)cc(C(F)(F)F)c3)c2)n1
RatioGI50 [3]: 5 | GI50 [1]: 10.4 µM | GI50 [2]: 9.13 µM

C[C@H](O)CNc1nccc(-n2ccnc2-c2cccc(NC(=O)c3coc(-c4cc(C(F)(F)F)ccc4Cl)c3)c2)n1
RatioGI50 [3]: 5 | GI50 (WM3629): inactive

C[C@H](O)CNc1nccc(-n2ccnc2-c2cccc(NC(=O)Nc3ccc(Cl)c(C(F)(F)F)c3)c2)n1
RatioGI50 [3]: 5 | GI50 [1]: 58.2 µM | GI50 [2]: > 100 µM

C[C@H](O)CNc1nccc(-n2ccnc2-c2ccc(NC(=O)c3ncc(-c4ccncc4)s3)cc2)n1
GI50 [1]: 139 µM | GI50 [2]: > 100 µM

C[C@H](O)CNc1nccc(-n2ccnc2-c2ccc(NC(=O)c3ccc(N4CCOCC4)c(C(F)(F)F)c3)cc2)n1
GI50 [1]: > 100 µM | GI50 [2]: > 100 µM

CNC(=O)c1cc(Oc2ccc(NC(=O)Nc3ccc(Cl)c(C(F)(F)F)c3)cc2)ccn1 [SORAFENIB]
GI50 [1]: 5.58 µM | GI50 [2]: 0.78 µM

Cc1ccc2nc(NC(=O)Nc3cccc(-c4nccn4-c4ccnc(NC[C@H](C)O)n4)c3)sc2c1
RatioGI50 [3]: 5 | GI50 [1]: 19.4 µM | GI50 [2]: 4.54 µM

C[C@H](O)CNc1nccc(-n2ccnc2-c2ccc(NC(=O)Nc3cccc(Cl)c3)cc2)n1
GI50 [1]: 3.19 µM | GI50 [2]: 4.99 µM

C[C@H](O)CNc1nccc(-n2ccnc2-c2cccc(NC(=O)c3cccc(C(F)(F)F)c3)c2)n1
RatioGI50 [3]: 5 | GI50 (A375P): inactive | GI50 (WM3629): inactive

C[C@H](O)CNc1nccc(-n2ccnc2-c2ccc(NC(=O)Nc3ccc(Cl)c(C(F)(F)F)c3)cc2)n1
GI50 [1]: 10.1 µM | GI50 [2]: 4.43 µM

C[C@H](O)CNc1nccc(-n2ccnc2C(=O)c2ccc(NC(=O)Nc3ccc(Cl)c(C(F)(F)F)c3)cc2)n1
GI50 [1]: 9.29 µM | GI50 [2]: 3.51 µM

C[C@H](O)CNc1nccc(-n2ccnc2-c2ccc(NC(=O)c3cc(N4CCOCC4)cc(C(F)(F)F)c3)cc2)n1
GI50 [1]: 35.6 µM | GI50 [2]: 2.25 µM

C[C@H](O)CNc1nccc(-n2ccnc2-c2ccc(NC(=O)c3ccc(Cl)c(C(F)(F)F)c3)cc2)n1
GI50 [1]: 79.2 µM | GI50 [2]: > 100 µM
